Tests used:
[1] = Resistance factor was determined using the ratio of cytotoxicity of both the cell lines; format: functional
L1210/2 = assay: Cytotoxicity in cisplatin-resistant L1210/2 cell lines; format: functional, cell-based, Mus musculus
In short: (§1)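 Murine leukemia L1210/0 (wild-type) or L1210/2 (cisplatin-resistant) cells in McCoy's 5a + 10% FCS with penicillin/streptomycin; 5 × 10⁴ cells/mL pre-cultured 24 h at 37 °C, 5% CO2. Then treated with at least three platinum concentrations (fresh water stocks diluted in medium). Cells counted in a counting chamber after 72 h. IC50 = concentration reducing growth to 50% of control; each concentration tested in ≥2 independent experiments.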

L1210 = assay: Cytotoxicity against L1210/0 cell line of murine leukemia; format: functional, cell-based, Mus musculus; in short: as §1

Row | Sequence | RF [1] | IC50 (L1210/2) | IC50 (L1210)
1 | CISPLATIN [listing 1 of 2 here] | 3.1 |  | 
2 | TRANSPLATIN [listing 1 of 2 here] |  | 22 µM | 15.7 µM
3 | TRANSPLATIN [listing 2 of 2 here] | 1.4 |  | 
4 | CISPLATIN [listing 2 of 2 here] |  | 4.6 µM | 1.5 µM

From ChEMBL document CHEMBL1134609, “Dinuclear alkyldiamine platinum antitumor compounds: a structure-activity relationship study” (J Med Chem, 2001)
